Test results taken from ChEMBL document CHEMBL1250469, “Design, synthesis, and biological evaluation of ketoprofen analogs as potent cyclooxygenase-2 inhibitors” (Bioorg Med Chem, 2010).

Species: Ovis aries
Test: Selectivity index, ratio of IC50 for sheep COX1 to IC50 for COX2
Procedure, shortened: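 Ratio of IC50 for COX-1 to IC50 for COX-2. Both come from the ovine chemiluminescent COX assay, with arachidonic acid as substrate and a naphthalene hydrazide luminescence read-out. Each IC50 is the mean of two determinations.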

Ratio IC50	Structure (SMILES)
231	CS(=O)(=O)c1ccc(-c2cc(C(=O)O)c3cccc(C(=O)c4ccccc4)c3n2)cc1
256	CC(=O)Nc1ccc(-c2cc(C(=O)O)c3cc(C(=O)c4ccccc4)ccc3n2)cc1
115	CC(=O)Nc1ccc(-c2cc(C(=O)O)c3cccc(C(=O)c4ccccc4)c3n2)cc1

More lines, now with the values behind:

Structure (SMILES)	Ratio IC50
[N-]=[N+]=Nc1ccc(-c2cc(C(=O)O)c3cccc(C(=O)c4ccccc4)c3n2)cc1	1150
[N-]=[N+]=Nc1ccc(-c2cc(C(=O)O)c3cc(C(=O)c4ccccc4)ccc3n2)cc1	> 1300
CS(=O)(=O)c1ccc(-c2cc(C(=O)O)c3cc(C(=O)c4ccccc4)ccc3n2)cc1	317
